# High-throughput results (PubChem)
# Sampled rows, rich in hits. Any-hit rate of the full collection: about 4.8%.
# UPR CHOP act: activators of apoptotic CHOP UPR arm, primary screen, cell-based, CHO-CHOP luciferase reporter, luminescence, uHTS. 330,000 compounds, 0.34% hits. AID 449763, 2010. activation, % at 10 µM. UPR activation; percent of tunicamycin response over DMSO baseline;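 active means at 10 µM dose, activation of 40% or more, normalized to positive control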;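 further: 100% = tunicamycin at 10 µg/mL and 0% = DMSO alone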
#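 System: CHO CHOP reporter cells. Amount: 500 cells per well. Buffer or medium: F12 medium, 10% FBS. Compound dosing: one dose, 10 µM in 0.5% DMSO. Incubation: 6 h compound exposure at 37 °C after overnight seeding. Technique: Steady-Glo luciferase luminescence. Benchmarks: tunicamycin and DMSO controls.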
# CSC inhib: cancer stem cell viability inhibitors, primary screen, luminescence; 300,000 compounds, 1.1% hits; AID 2717, 2010; cancer stem cell-like cells viability; inhibition, % at 7.5 µM; in the data active means inhibition above about 75%; tested in HMLE shEcad cells
# SKKanGAS inh: S. pyogenes SKKanGAS growth inhibitors in kanamycin, primary screen, streptokinase expression inhibitor project, SKKanGAS strain, BacTiter-Glo luminescence. 6 h. inhibition, % at 7.5 µM. 300,000 compounds, 1.3% hits. AID 1662, 2009;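 active means mean replicate score, as percent of positive control median, at least 50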;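 further: strain carries kanamycin resistance gene driven by streptokinase promoter and grows in 40 µg/ml kanamycin; loss of luminescence reflects streptokinase promoter inhibition or plain growth inhibition; 0% = median of DMSO wells and 100% = positive control at its reference dose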
# UPR XBP1 act: activators of adaptive XBP1 UPR arm, primary screen, cell-based, CHO-XBP1 luciferase reporter, luminescence, uHTS; activation, % at 20 µM; IRE1-XBP1 UPR activation; percent of tunicamycin response, DMSO as zero; 330,000 compounds, 0.33% hits;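 active means versus positive control, 20 µM dose yields 30% or more activation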;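 further: 100% = tunicamycin at 10 µg/mL and 0% = DMSO only wells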
#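 Material: CHO-XBP1 cells stably carrying IRE1-XBP1-driven luciferase reporter / Amount: 1000 cells per well / Compound: 20 µM, 1% DMSO / Times: 6 h treatment, 37 °C / Detection: luciferase luminescence / Measure: % activation of reporter signal versus tunicamycin and DMSO controls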
# Mdm2 MdmX PPI: inhibitors of human Mdm2-MdmX association, primary screen, cell-based, luminescence, split luciferase, SaOS-2, uHTS; 330,000 compounds, 3% hits; Protein Mdm4 (Homo sapiens) + E3 ubiquitin-protein ligase Mdm2 (Homo sapiens), …; SaOS-2 split-luciferase Mdm2/MdmX complementation; inhibition, % at 8 µM;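 active means inhibition of at least 50% at 8 µM in the primary screen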
# Beta cell apopt: inhibitors of cytokine-induced beta cell apoptosis, primary screen, luminescence; INS-1E cytokine-induced death, ATP luminescence, 48 h; percent of positive-control rescue, neutral wells zero; AID 435005, 2010; 300,000 compounds, 0.8% hits; protection from apoptosis, % (test concentration not listed);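 active means Every replicate reaches about 75%, or at least half do and their mean reaches it too, limit read from the data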;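 further: 0% = cytokine-treated negative control wells and 100% = positive control rescue; higher means more ATP so stronger rescue from cytokine killing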
# Mdm2-MdmX conf: Mdm2-MdmX complex disruptors, retested hits, confirmation, luminescence, single concentration; 10,000 compounds, 55% hits; inhibition, % at 8 µM; shares compounds with Mdm2 MdmX PPI; Mdm2-MdmX binding, luminescent assay; AID 489028, 2010; in the data active means inhibition above about 40%
# FLuc counter: full-length luciferase signal inhibition, confirmation, counter-screen for Mdm2/MdmX interaction inhibitor project, cell-based, single concentration, SaOS-2; inhibition, % at 8 µM; shares compounds with Mdm2 MdmX PPI; SaOS-2 full-length luciferase counterscreen, luminescence; AID 504607, 2011; 6,200 compounds, 77% hits;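 active means mean inhibition at 8 µM reaching about 37%, which flags the compound as non-specific, limit read from the data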;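 further: p53-null SaOS-2 cells with luciferase driven by a doxycycline-inducible promoter; compound on cells about two nights before reading with doxycycline added after day one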
# * = called active by the depositor; nt = no result shown; ! = a repeat was not active.
SMILES,UPR CHOP act,CSC inhib,SKKanGAS inh,UPR XBP1 act,Mdm2 MdmX PPI,Beta cell apopt,Mdm2-MdmX conf,FLuc counter
Cc1[nH]n(-c2ccccc2)c(=O)c1N=Nc1c(O)cc(S(=O)(=O)N(C)C)c2ccccc12,-1.8,-2.6,84.5*,-3.9,82.1*,110.7*,79.5*,56.6*
Cc1ccnc(NC(=O)Cc2ccc(-c3ccccc3)cc2)c1,1.7,-0.8,33.4,-4.6,90.7*,70.7,94.0*,144.8*
Cc1ccc(S(=O)(=O)N2CCOCC2)cc1C(=O)N1CCN(c2ccc(C(F)(F)F)cn2)CC1,0.0,-15.3,nt,-5.0,7.4,-3.7,nt,nt
O=C(O)c1cc2c(cc1NC(=O)C1CCCC1)OCCO2,-0.4,nt,nt,-2.6,2.9,nt,nt,nt
COC(=O)c1cc(C(=O)N2CCN(c3ccccc3OC)CC2)cc([N+](=O)[O-])c1,1.3,-9.2,1.5,3.7,51.9*,4.3,55.6*,59.5*
CCC(=O)Nc1nonc1-c1nc2ccccc2n1Cc1ccccc1,-1.7,31.8,-0.9,-0.8,38.1,-0.8,nt,nt
Cc1ccc(C(=O)c2cc([N+](=O)[O-])ccc2N2CC(C)OC(C)C2)cc1 (stereo unspecified),0.1,49.1,-10.0,-2.0,41.6,23.9,nt,nt
COc1ccc(OC)c(C(=O)c2ccc(C(=O)Nc3ccc(NC(C)=O)cc3)cc2)c1,0.1,13.8,2.2,-4.1,74.5*,-1.8,28.6,nt
CC1CCC(NC(=O)CCC(=O)N2CC(C)Oc3ccccc32)CC1 (stereo unspecified),4.7,nt,-4.1,1.3,-2.0,nt,nt,nt
Cn1nnnc1Sc1ncnc2scc(-c3ccsc3)c12,1.1,nt,nt,-0.9,99.6*,-3.9,85.3*,52.7*
COc1ccc(-c2nc(N)n(C(=O)Cc3ccccc3)n2)cc1,0.7,-5.8,19.0,-0.2,-12.6,-24.4,nt,nt
CCOc1ccc(-c2nn(-c3ccccc3)cc2/C=C2\SC(N)=NC2=O)cc1C,4.1,33.2,9.6,8.7,66.7*,9.9,22.2,nt
CCN(CC)CCn1c2ccccc2c2cnc(N=CN(C)C)c(C#N)c21,-2.9,-3.9,-0.3,-1.0,-8.2,4.9,nt,nt
CCOCCCN(Cc1ccco1)C(=O)c1cc2c(=O)[nH]c3ccc(C)cc3c2s1,2.7,nt,14.1,2.2,56.4*,3.2,33.9,nt
C=CCNC(=S)N/N=C/c1ccc(-c2cc(Cl)ccc2Cl)o1,3.6,4.5,-8.6,-1.0,68.3*,6.1,10.7,nt
N#Cc1c(N)nc(-c2ccccc2)nc1-c1ccccc1,0.0,-12.0,-9.0,5.1,56.2*,-1.2,3.1,nt
O=C(Cc1c(F)cccc1Cl)N1CCN(S(=O)(=O)c2cccs2)CC1,-2.3,-10.0,nt,-1.8,21.2,1.2,nt,nt
COC(=O)[C@@]12CCCCN1[C@H](c1ccc(-c3cc(C(C)=O)cs3)cc1)[C@H]1C(=O)N(C)C(=O)[C@H]12,8.8,-11.0,20.2,2.8,67.4*,23.5,22.4,nt
COc1ccc(-n2cc(CNCc3cnc4ccccn34)c(-c3cccc(F)c3)n2)cc1,-0.6,10.7,-11.3,-0.8,8.7,-1.8,nt,nt
CCOc1ccc(-n2cc(-c3ccccc3)c3c(N4CCOCC4)ncnc32)cc1,-0.4,104.3*,27.8,4.1,74.2*,13.8,64.7*,82.6*
Cc1cccc(NS(=O)(=O)c2ccc(NC(=O)CN(c3cc([N+](=O)[O-])ccc3C)S(C)(=O)=O)cc2)c1,3.4,95.6*,16.3,-2.4,55.0*,110.9*,49.1*,51.7*
CCCn1c(N)c(N(CCOC)C(=O)c2ccc([N+](=O)[O-])cc2Cl)c(=O)[nH]c1=O,0.1,13.4,1.6,-5.1,22.7,nt,nt,nt
CCOc1cc(/C=C2\CCC/C(=C\c3cc(Cl)c(O)c(OCC)c3)C2=O)cc(Cl)c1O,34.6,-8.9,41.2,10.7,100.3*,74.5*,93.5*,20.6
O=C(c1cccc(S(=O)(=O)Nc2ccc(F)cc2)c1)N1CCC1,-0.7,nt,nt,-3.2,-12.9,-6.4,nt,nt
Cc1nc(N)c(C#N)c(-c2cccnc2)c1C,0.4,-16.1,1.7,2.2,51.1*,-17.1,28.1,nt
SMILES,UPR CHOP act,CSC inhib,SKKanGAS inh,UPR XBP1 act,Mdm2 MdmX PPI,Beta cell apopt,Mdm2-MdmX conf,FLuc counter
CCN1C(=O)C(CC(=O)Nc2ccc(Br)cc2)N(CCCc2ccccc2)C1=S (stereo unspecified),-0.2,-15.4,91.8*,3.6,84.0*,27.2,7.3,nt
CCOc1ccc(C(=O)Nc2nc(C)c(C(=O)OC)s2)cc1,4.3,-1.7,1.6,2.2,42.4,8.5,nt,nt
CC(=O)NNC(=O)CN1C(=O)/C(=C/c2ccccc2)SC1=S,-0.7,0.0,5.3,-1.1,-2.9,-1.8,nt,nt
NC(=S)N/N=C\c1c2ccccc2cc2ccccc12,nt,14.3,nt,nt,nt,2.8,nt,nt
Fc1cc(NCc2ccccc2)nc(NCc2ccccc2)n1,2.9,3.5,5.3,0.2,20.4,-11.9,nt,nt
NS(=O)(=O)c1ccc(CCNC(=O)c2ccc(C#CC3(O)CCCCC3)cc2)cc1,-1.7,48.2,-1.9,-2.5,70.2*,5.3,68.4*,71.9*
COc1cc(C(=O)Oc2ccccc2/C=N/NC(=O)c2ccc(Cl)cc2)cc(OC)c1OC,2.2,40.9,27.9,8.0,45.6,nt,nt,nt
CCOC(=O)Cn1c2ccc(OC)cc2c2nc3ccccc3nc21,-1.3,6.7,-3.4,1.4,70.4*,nt,25.4,nt
Cc1nn(Cc2ccccc2)c(C)c1NC(=O)Cn1nc([N+](=O)[O-])c(Cl)c1C,0.4,-12.0,-1.6,-1.4,2.0,-7.6,nt,nt
O=C1c2ccccc2C(=O)N1c1cccc(-c2nc3ccccc3o2)c1,-0.2,nt,1.9,-4.3,25.2,6.8,nt,nt
